From ChEMBL document CHEMBL1145845, “Acetogenins as selective inhibitors of the human ovarian 1A9 tumor cell line” (2003)
≈ marks a conversion by molar mass, not a printed value.

Legend:
Format in all cases: functional
[1] = tested on: KB; test: Effective dose required for inhibitory activity against KB human tumor cell line.; conditions: read-out: ED50 (the source's name)
Method in brief: (§1)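 Human tumor lines were grown in RPMI-1640 with 25 mM HEPES, 0.25% sodium bicarbonate, 10% FBS and 100 µg/mL kanamycin. KB-VIN is a vincristine-resistant KB subline, and PTX10 is a 1A9 subline with mutated β-tubulin. Trypsinized cells (1500–7500/well) got compound from DMSO stock for 3 days continuous. Cells were fixed with cold 50% TCA, stained with 0.4% SRB, and read at 562 nm. ED50 is the 50% growth-reduction concentration; not active means ≤5% inhibition at the top concentration.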

[2] = tested on: A549; test: Effective dose required for inhibitory activity against A549 human tumor cell line.; conditions: read-out: ED50 (the source's name); method in brief: as §1
[3] = tested on: 1A9/ptx-10; test: Percent inhibition against PTX10 human tumor cell line at >10 ug/mL
[4] = tested on: KB; test: Effective dose required for inhibitory activity against KB-VIN human tumor cell line.; conditions: read-out: ED50 (the source's name); method in brief: as §1
[5] = tested on: HCT-8; test: Effective dose required for inhibitory activity against HCT-8 human tumor cell line.; conditions: read-out: ED50 (the source's name); method in brief: as §1
[6] = tested on: 1A9; test: Effective dose required for inhibitory activity against 1A9 human tumor cell line.; conditions: read-out: ED50 (the source's name); method in brief: as §1
[7] = tested on: PC-3; test: Effective dose required for inhibitory activity against PC-3 human tumor cell line.; conditions: read-out: ED50 (the source's name); method in brief: as §1
[8] = tested on: CAKI-1; test: Effective dose required for inhibitory activity against CAK1 human tumor cell line; conditions: read-out: ED50 (the source's name); method in brief: as §1
[9] = tested on: HOS; test: Effective dose required for inhibitory activity against HOS human tumor cell line.; conditions: read-out: ED50 (the source's name); method in brief: as §1
[10] = tested on: SK-MEL-2; test: Effective dose required for inhibitory activity against SK-MEL-2 human tumor cell line.; conditions: read-out: ED50 (the source's name); method in brief: as §1
[11] = tested on: MCF7; test: Effective dose required for inhibitory activity against MCF-7 human tumor cell line.; conditions: read-out: ED50 (the source's name); method in brief: as §1
[12] = tested on: 1A9/ptx-10; test: Effective dose required for inhibitory activity against PTX10 human tumor cell line; conditions: read-out: ED50 (the source's name); method in brief: as §1

CCCCCCCC(O)C(O)CC[C@H](O)[C@@H]1CC[C@@H](CCCCCCCCCC[C@H](O)CC2=C[C@H](C)OC2=O)O1 (some centres undefined)
EC50 [1]: 18 µg/mL (≈ 31.6 µM)
EC50 [2]: > 20 µg/mL
Inhibition [3]: 27%
EC50 [4]: > 20 µg/mL
EC50 [5]: > 20 µg/mL
EC50 [6]: 0.68 µg/mL (≈ 1.2 µM)
EC50 [7]: > 20 µg/mL
EC50 [8]: > 20 µg/mL
EC50 [9]: > 20 µg/mL
EC50 [10]: > 20 µg/mL
EC50 [11]: 15.5 µg/mL (≈ 27.2 µM)

CCCCCCCCCCCC[C@@H](O)[C@H]1CC[C@@H]([C@@H](O)CCCCCCC(O)CCCCC[C@@H](O)CC2=C[C@H](C)OC2=O)O1 (some centres undefined)
EC50 [1]: 10.8 µg/mL (≈ 17.3 µM)
EC50 [2]: 14.5 µg/mL (≈ 23.2 µM)
EC50 [12]: 8.7 µg/mL (≈ 13.9 µM)
EC50 [4]: 14 µg/mL (≈ 22.4 µM)
EC50 [5]: 15 µg/mL (≈ 24 µM)
EC50 [6]: 0.08 µg/mL (≈ 0.128 µM)
EC50 [7]: 14 µg/mL (≈ 22.4 µM)
EC50 [8]: 17.3 µg/mL (≈ 27.7 µM)
EC50 [9]: 15 µg/mL (≈ 24 µM)
EC50 [10]: 15.1 µg/mL (≈ 24.2 µM)
EC50 [11]: 6.6 µg/mL (≈ 10.6 µM)

CCCCCCCC/C=C\CC[C@H](O)[C@@H]1CC[C@@H]([C@H](O)CCCCC(O)CCCCCC(O)CC2=C[C@H](C)OC2=O)O1 (some centres undefined)
EC50 [1]: 13 µg/mL (≈ 21.9 µM)
EC50 [2]: 17 µg/mL (≈ 28.6 µM)
Inhibition [3]: 40%
EC50 [4]: 17.5 µg/mL (≈ 29.4 µM)
EC50 [5]: 14.4 µg/mL (≈ 24.2 µM)
EC50 [6]: 0.93 µg/mL (≈ 1.56 µM)
EC50 [7]: 15.3 µg/mL (≈ 25.7 µM)
EC50 [8]: 19 µg/mL (≈ 31.9 µM)
EC50 [9]: 17 µg/mL (≈ 28.6 µM)
EC50 [10]: 17 µg/mL (≈ 28.6 µM)
EC50 [11]: 7.6 µg/mL (≈ 12.8 µM)

CCCCCCCCC[C@H](O)[C@@H]1CC[C@@H]([C@@H]2CC[C@@H](CCCCCCCCCC[C@H](O)CC3=C[C@H](C)OC3=O)O2)O1
EC50 [1]: 13.5 µg/mL (≈ 23.3 µM)
EC50 [2]: 17.2 µg/mL (≈ 29.7 µM)
Inhibition [3]: 30%
EC50 [4]: > 20 µg/mL
EC50 [5]: 13.8 µg/mL (≈ 23.8 µM)
EC50 [6]: 1.93 µg/mL (≈ 3.33 µM)
EC50 [7]: 14.5 µg/mL (≈ 25 µM)
EC50 [8]: 17.8 µg/mL (≈ 30.7 µM)
EC50 [9]: 16 µg/mL (≈ 27.6 µM)
EC50 [10]: 15.3 µg/mL (≈ 26.4 µM)
EC50 [11]: 7.6 µg/mL (≈ 13.1 µM)

CCCCCCCCCCCC[C@@H](O)[C@H]1CC[C@@H]([C@@H](O)CCCCC(=O)CCCCCCCC2=C[C@H](C)OC2=O)O1 [COROSSOLONE]
EC50 [1]: 18 µg/mL (≈ 31.1 µM)
EC50 [2]: 19 µg/mL (≈ 32.8 µM)
Inhibition [3]: 37%
EC50 [4]: > 20 µg/mL
EC50 [5]: > 20 µg/mL
EC50 [6]: 0.82 µg/mL (≈ 1.42 µM)
EC50 [7]: 13.5 µg/mL (≈ 23.3 µM)
EC50 [8]: > 20 µg/mL
EC50 [9]: > 20 µg/mL
EC50 [10]: 18.8 µg/mL (≈ 32.5 µM)
EC50 [11]: 7.9 µg/mL (≈ 13.6 µM)

CCCCCCCC(O)C(O)CCCC[C@@H](O)[C@H]1CC[C@H](CCCCCCCCCCCCC2=C[C@H](C)OC2=O)O1 (some centres undefined)
EC50 [1]: 15.1 µg/mL (≈ 26 µM)
EC50 [2]: > 20 µg/mL
Inhibition [3]: 37%
EC50 [4]: > 20 µg/mL
EC50 [5]: > 20 µg/mL
EC50 [6]: 0.77 µg/mL (≈ 1.33 µM)
EC50 [7]: 17.5 µg/mL (≈ 30.1 µM)
EC50 [8]: > 20 µg/mL
EC50 [9]: > 20 µg/mL
EC50 [10]: 17.5 µg/mL (≈ 30.1 µM)
EC50 [11]: 10.5 µg/mL (≈ 18.1 µM)

CCCCCCCCCCCC[C@@H](O)[C@H]1CC[C@H]([C@H](O)CCCCC(=O)CCCCC[C@@H](O)CC2=C[C@H](C)OC2=O)O1 [ANNONACINONE]
EC50 [1]: 18.3 µg/mL (≈ 30.8 µM)
EC50 [2]: > 20 µg/mL
Inhibition [3]: 36%
EC50 [4]: > 20 µg/mL
EC50 [5]: > 20 µg/mL
EC50 [6]: 0.74 µg/mL (≈ 1.24 µM)
EC50 [7]: > 20 µg/mL
EC50 [8]: > 20 µg/mL
EC50 [9]: > 20 µg/mL
EC50 [10]: > 20 µg/mL
EC50 [11]: 11.5 µg/mL (≈ 19.3 µM)

CC(=O)O[C@H]1C(=O)[C@@]2(C)[C@H]([C@H](OC(=O)c3ccccc3)[C@]3(O)C[C@H](OC(=O)[C@H](O)[C@@H](NC(=O)c4ccccc4)c4ccccc4)C(C)=C1C3(C)C)[C@]1(OC(C)=O)CO[C@@H]1C[C@@H]2O [PACLITAXEL]
EC50 [1]: 0.001 µg/mL (≈ 0.00117 µM)
EC50 [2]: 0.005 µg/mL (≈ 0.00586 µM)
EC50 [12]: 0.041 µg/mL (≈ 0.048 µM)
EC50 [5]: 0.011 µg/mL (≈ 0.0129 µM)
EC50 [6]: 0.002 µg/mL (≈ 0.00234 µM)

CCCCCCCCCCCCCC[C@@H](O)[C@H]1CC[C@H]([C@H](O)CCC(O)CCCCCCCC2=C[C@H](C)OC2=O)O1 (some centres undefined)
EC50 [1]: 17.3 µg/mL (≈ 29.8 µM)
EC50 [2]: 20 µg/mL (≈ 34.4 µM)
Inhibition [3]: 43%
EC50 [4]: > 20 µg/mL
EC50 [5]: 20 µg/mL (≈ 34.4 µM)
EC50 [6]: 0.81 µg/mL (≈ 1.39 µM)
EC50 [7]: 16.8 µg/mL (≈ 28.9 µM)
EC50 [8]: > 20 µg/mL
EC50 [9]: > 20 µg/mL
EC50 [10]: > 20 µg/mL
EC50 [11]: 9 µg/mL (≈ 15.5 µM)

CCCCCCCCCCCCC(O)C(O)CCC(O)[C@H]1CC[C@H](CCCCCCC[C@@H](O)CC2=C[C@H](C)OC2=O)O1 (some centres undefined)
EC50 [1]: > 20 µg/mL
EC50 [2]: > 20 µg/mL
Inhibition [3]: 37%
EC50 [4]: > 20 µg/mL
EC50 [5]: > 20 µg/mL
EC50 [6]: 0.07 µg/mL (≈ 0.117 µM)
EC50 [7]: > 20 µg/mL
EC50 [8]: > 20 µg/mL
EC50 [9]: > 20 µg/mL
EC50 [10]: > 20 µg/mL
EC50 [11]: 11.5 µg/mL (≈ 19.3 µM)
